# Assay results from different studies.
# Compare with care: the assays were run in different laboratories.
# Target: Serine/threonine-protein kinase MAK (MAK, Homo sapiens, UniProt P20794)
# Sequence (P20794 1-623, as in one of the studies): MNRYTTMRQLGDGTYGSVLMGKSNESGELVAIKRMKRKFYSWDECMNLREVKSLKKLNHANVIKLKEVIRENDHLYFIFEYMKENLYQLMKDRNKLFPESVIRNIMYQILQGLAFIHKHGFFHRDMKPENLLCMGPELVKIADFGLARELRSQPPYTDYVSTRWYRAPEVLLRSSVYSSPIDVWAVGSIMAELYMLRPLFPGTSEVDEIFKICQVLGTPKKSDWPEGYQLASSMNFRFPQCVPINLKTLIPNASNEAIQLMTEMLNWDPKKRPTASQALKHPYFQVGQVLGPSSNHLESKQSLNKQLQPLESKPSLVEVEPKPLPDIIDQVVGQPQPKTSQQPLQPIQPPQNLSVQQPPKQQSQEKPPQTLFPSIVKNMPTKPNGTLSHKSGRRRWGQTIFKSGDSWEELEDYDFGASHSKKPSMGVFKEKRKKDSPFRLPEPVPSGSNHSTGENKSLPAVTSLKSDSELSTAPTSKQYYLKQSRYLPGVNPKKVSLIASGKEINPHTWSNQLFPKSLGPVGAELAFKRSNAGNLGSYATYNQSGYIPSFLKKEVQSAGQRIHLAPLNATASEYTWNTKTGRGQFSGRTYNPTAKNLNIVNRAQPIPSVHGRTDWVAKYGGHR
SMILES,effect on,method,tested at,remaining binding [%]
O=C(c1ccc(Nc2ncc(Cl)c(-c3cc4ccccc4s3)n2)cc1)N1CCC(N2CCCC2)CC1,binding,competition with immobilised ligand,1 µM,100
FC(F)(F)Oc1cccc(-c2cnc3ccc(-c4ccncc4)nn23)c1,cell-free assay,competition with immobilised ligand,5 µM,99
C[C@@H](c1ccc(-n2cnc3c(N)ncnc32)cc1)N1CCc2nn(C)c(Cc3ccccc3)c2C1=O,binding,competition with immobilised ligand,0.1 µM,82
O=C(N1CCS(=O)(=O)CC1)N1C[C@H](c2ccc(OC(F)(F)F)cc2)C[C@H](c2nc(C3CC3)no2)C1,binding,competition with immobilised ligand,1 µM,100
F[C@@H]1CCN(c2nccc(-c3cnn4ncccc34)n2)C1,binding,,1 µM,86
CNC(=O)Nc1ccc2c(c1)[C@@]1(CC2)OC(=O)N(CC(=O)N(Cc2ccc(F)cc2)[C@@H](C)C(F)(F)F)C1=O,cell-free assay,competition with immobilised ligand,1 µM,100
CC1CCCN1c1nccc(-c2cnn3ncccc23)n1 (stereo not shown),binding,,1 µM,100
NS(=O)(=O)c1cc(NC(=O)Cc2ccccc2)ccc1Oc1cccc(Cl)c1,cell-free assay,competition with immobilised ligand,1 µM,100
c1cncc(-c2cccc(Nc3nccc(NC4CCCCC4)n3)c2)c1,binding,competition with immobilised ligand,10 µM,61
COc1cnc(Nc2cccc(S(N)(=O)=O)c2)nc1N1CCN(c2ccccc2)CC1,binding,competition with immobilised ligand,1 µM,100
C=CC(=O)N1CCC(C(=O)NCC(=O)N2CCN(c3nc(-c4cnc(N)nc4C(F)F)nc(N4CCOCC4)n3)CC2)CC1,binding,competition with immobilised ligand,1 µM,100
O=C(NCC1CCOCC1)c1n[nH]cc1NC(=O)c1c(F)cccc1F,binding,competition with immobilised ligand,1 µM,56
CN(C)c1nccc(-c2cnc3ncccn23)n1,binding,,1 µM,100
CS(=O)(=O)N1CCCC(NC(=O)[C@H](CCC2CCCCC2)NC(=O)c2ccc(CNC(=O)c3cnc4ccccn34)cc2)C1 (stereo partly shown),cell-free assay,competition with immobilised ligand,0.1 µM,100
O=C(c1ccc(Nc2nccc(-c3cc4ccccc4s3)n2)cc1)N1CCC(N2CCCC2)CC1,binding,competition with immobilised ligand,1 µM,100
N[C@@H]1CCN(c2nccc(-c3cnn4ncccc34)n2)C1,binding,,1 µM,100
O=C1CCc2cc(Nc3cc(OC4CCOCC4)c([N+](=O)[O-])cc3Cl)ccc2N1,cell-free assay,competition with immobilised ligand,1 µM,100
CN(c1nccc(-c2cnn3ncccc23)n1)C1CC1,binding,,1 µM,100
CCC(=O)N[C@H]1CC[C@@H](C(=O)N(C)c2ccc(-c3nc4ccccc4o3)cc2)C1,cell-free assay,competition with immobilised ligand,1 µM,85
O=C(NCCCN1CCOCC1)c1ccc(Nc2nccc(-c3cc4ccccc4s3)n2)cc1,binding,competition with immobilised ligand,1 µM,100
C[C@@H]1CCN(c2nccc(-c3cnn4ncccc34)n2)C1,binding,,1 µM,97
Nc1ncc2c(n1)-c1c([nH]c3ccc(C#CC4CC4)cc13)CCCC2,binding,competition with immobilised ligand,1 µM,100
